Reference: ChEMBL document CHEMBL2331081, “Fragment-based drug design and identification of HJC0123, a novel orally bioavailable STAT3 inhibitor for cancer therapy” (Eur J Med Chem, 2013)
Active and inactive are the calls of the source. No cut-off for these calls is given here.

Legend:
MDA-MB-231 [1] = experiment: CYtotoxicity against ER-negative human MDA-MB-231 cells by MTS assay; type: functional, cell-based
Procedure, shortened: (§1)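 Cells seeded at 2×10^3/well, exposed to DMSO or 0.01, 0.1, 1, 5, 10 and 100 μM compound for 72 h. MTS reagent added, then OD at 550 nm read after 1 h at 37 °C. Quadruplicate wells per concentration.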

ASPC1 = experiment: CYtotoxicity against human AsPC1 cells by MTS assay; type: functional, cell-based; procedure, shortened: as §1
PANC-1 = experiment: CYtotoxicity against human PANC1 cells by MTS assay; type: functional, cell-based; procedure, shortened: as §1
MCF7 = experiment: CYtotoxicity against ER-positive human MCF7 cells by MTS assay; type: functional, cell-based; procedure, shortened: as §1
MDA-MB-231 [2] = experiment: Cell cycle arrest in human MDA-MB-231 cells assessed as accumulation at G2/M phase at 2.5 uM after 24 hrs by flow cytometry (reference value: 25.1 %); type: functional
MDA-MB-231 [3] = experiment: Induction of apoptosis in human MDA-MB-231 cells assessed as viable cells at 5 uM after 48 hrs by annexin V-based flow cytometry (reference value: 90.62 %); type: functional; conditions: MDA-MB-231, 48 h, read-out: Activity
MDA-MB-231 [4] = experiment: Cell cycle arrest in human MDA-MB-231 cells assessed as accumulation at G0/G1 phase at 5 uM after 24 hrs by flow cytometry (reference value: 53.6 %); type: functional
MDA-MB-231 [5] = experiment: Cell cycle arrest in human MDA-MB-231 cells assessed as accumulation at S phase at 2.5 uM after 24 hrs by flow cytometry (reference value: 16.7 %); type: functional
[6] = target: Signal transducer and activator of transcription 3 (Homo sapiens) (UniProt P40763); experiment: Inhibition of total STAT3 protein expression in human MDA-MB-231 cells at 5 uM after 48 hrs by Western blot analysis; type: cell-based
Signal transducer and activator of transcription 3 (Homo sapiens), sequence (P40763 whole entry): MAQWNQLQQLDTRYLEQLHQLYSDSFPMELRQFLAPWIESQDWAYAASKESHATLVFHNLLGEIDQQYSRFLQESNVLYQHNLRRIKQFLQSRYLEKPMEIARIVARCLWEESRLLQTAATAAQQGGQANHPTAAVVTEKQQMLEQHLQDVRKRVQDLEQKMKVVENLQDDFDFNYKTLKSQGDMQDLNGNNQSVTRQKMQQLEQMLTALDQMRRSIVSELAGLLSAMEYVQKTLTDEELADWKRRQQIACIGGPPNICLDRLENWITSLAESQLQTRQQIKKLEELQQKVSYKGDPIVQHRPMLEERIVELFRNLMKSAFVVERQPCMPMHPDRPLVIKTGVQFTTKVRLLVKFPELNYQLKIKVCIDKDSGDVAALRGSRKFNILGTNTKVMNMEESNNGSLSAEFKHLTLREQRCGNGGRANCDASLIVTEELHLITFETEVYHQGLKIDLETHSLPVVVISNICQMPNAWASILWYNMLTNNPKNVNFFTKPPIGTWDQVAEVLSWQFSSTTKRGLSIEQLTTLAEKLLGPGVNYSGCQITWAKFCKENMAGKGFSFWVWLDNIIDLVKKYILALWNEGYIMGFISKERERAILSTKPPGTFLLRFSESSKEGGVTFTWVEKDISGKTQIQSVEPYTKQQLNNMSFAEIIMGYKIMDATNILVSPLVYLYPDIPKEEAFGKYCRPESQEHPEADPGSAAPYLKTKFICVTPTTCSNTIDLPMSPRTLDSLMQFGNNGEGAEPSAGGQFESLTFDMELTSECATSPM
Procedure, shortened: (§2)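 Whole-cell lysates of treated MDA-MB-231 cells; 40 µg protein per lane run on 10% SDS-PAGE and transferred to nitrocellulose. Blocked in 5% milk/1% Tween 20 in TBS. Probed for pSTAT3-Y705 (1:3000), STAT3 (1:2000) and cleaved caspase-3 (1:2000), with β-actin as loading reference. Secondary antibody at 1:4000, ECL detection.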

MDA-MB-231 [7] = experiment: Cell cycle arrest in human MDA-MB-231 cells assessed as accumulation at G0/G1 phase at 1 uM after 24 hrs by flow cytometry (reference value: 53.6 %); type: functional
MDA-MB-231 [8] = experiment: Cell cycle arrest in human MDA-MB-231 cells assessed as accumulation at S phase at 1 uM after 24 hrs by flow cytometry (reference value: 16.7 %); type: functional
MDA-MB-231 [9] = experiment: Induction of apoptosis in human MDA-MB-231 cells assessed as late apoptotic cells at 5 uM after 48 hrs by annexin V-based flow cytometry (reference value: 4.98 %); type: functional
MDA-MB-231 [10] = experiment: Cell cycle arrest in human MDA-MB-231 cells assessed as accumulation at G2/M phase at 1 uM after 24 hrs by flow cytometry (reference value: 25.1 %); type: functional
MDA-MB-231 [11] = experiment: Induction of apoptosis in human MDA-MB-231 cells assessed as dead cells at 2.5 uM after 48 hrs by annexin V-based flow cytometry (reference value: 0.24 %); type: functional
MDA-MB-231 [12] = experiment: Antiproliferative activity against human MDA-MB-231 cells assessed as change in cell morphology after 48 hrs by light microscopy; type: functional, cell-based
MDA-MB-231 [13] = experiment: Antitumor activity against human MDA-MB-231 cells xenografted in immunodeficient nude mouse assessed as reduction in tumor volume at 50 mg/kg, po administered 5 days a week; type: functional, organism-based; design: dose 50 mg/kg
Procedure, shortened: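 Female nude mice aged 4–6 weeks were used, housed in a barrier unit. Each mouse received 2.5×10^6 fresh MDA-MB-231 cells in 100 µL PBS into the 3rd mammary fat pad (orthotopic). Mice were randomized into 2 groups of 6–7. Oral dosing or vehicle (50% DMSO/50% PEG) started once tumors reached 200 mm³. Tumor volume measured daily, calculated as 0.5×L×W².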

MDA-MB-231 [14] = experiment: Induction of apoptosis in human MDA-MB-231 cells assessed as early apoptotic cells at 2.5 uM after 48 hrs by annexin V-based flow cytometry (reference value: 4.16 %); type: functional
MDA-MB-231 [15] = experiment: Cell cycle arrest in human MDA-MB-231 cells assessed as accumulation at S phase after 24 hrs by flow cytometry; type: functional, cell-based
Mus musculus = experiment: Toxicity in human MDA-MB-231 cells xenografted immunodeficient nude mouse assessed as change in body weight at 50 mg/kg, po; conditions: in vivo
[16] = target: Signal transducer and activator of transcription 3 (Homo sapiens) (UniProt P40763); experiment: Inhibition of STAT3 promoter activity in human MDA-MB-231 cells at 5 uM after 24 hrs by luciferase reporter gene assay relative to control; type: cell-based
Procedure, shortened: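 MDA-MB-231 cells seeded at 5×10^4/well in RPMI-1640 with 10% FBS and were transiently transfected 4 h after plating. Each well received 0.5 μg DNA: pSTAT3-Luc (95%) and renilla control vector (5%). Compound was added 5 h post-transfection for 24 h. Read-out is dual luciferase, as firefly/renilla ratio relative to DMSO control. Triplicate wells; representative of ≥3 independent experiments.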

MDA-MB-231 [17] = experiment: Cell cycle arrest in human MDA-MB-231 cells assessed as accumulation at G0/G1 phase at 2.5 uM after 24 hrs by flow cytometry (reference value: 53.6 %); type: functional
MDA-MB-231 [18] = experiment: Induction of apoptosis in human MDA-MB-231 cells assessed as dead cells at 5 uM after 48 hrs by annexin V-based flow cytometry (reference value: 0.24 %); type: functional
MDA-MB-231 [19] = experiment: Cell cycle arrest in human MDA-MB-231 cells assessed as accumulation at G2/M phase at 5 uM after 24 hrs by flow cytometry (reference value: 25.1 %); type: functional
MDA-MB-231 [20] = experiment: Induction of apoptosis in human MDA-MB-231 cells assessed as viable cells at 1 uM after 48 hrs by annexin V-based flow cytometry (reference value: 90.62 %); type: functional; conditions: MDA-MB-231, 48 h, read-out: Activity
MDA-MB-231 [21] = experiment: Induction of apoptosis in human MDA-MB-231 cells assessed as viable cells at 2.5 uM after 48 hrs by annexin V-based flow cytometry (reference value: 90.62 %); type: functional; conditions: MDA-MB-231, 48 h, read-out: Activity
MDA-MB-231 [22] = experiment: Induction of apoptosis in human MDA-MB-231 cells assessed as early apoptotic cells at 5 uM after 48 hrs by annexin V-based flow cytometry (reference value: 4.16 %); type: functional
MDA-MB-231 [23] = experiment: Induction of apoptosis in human MDA-MB-231 cells assessed as early apoptotic cells at 1 uM after 48 hrs by annexin V-based flow cytometry (reference value: 4.16 %); type: functional
[24] = target: Signal transducer and activator of transcription 3 (Homo sapiens) (UniProt P40763); experiment: Inhibition of total STAT3 protein expression in human MDA-MB-231 cells at 5 uM after 24 hrs by Western blot analysis; type: cell-based; procedure, shortened: as §2
MDA-MB-231 [25] = experiment: Induction of apoptosis in human MDA-MB-231 cells assessed as late apoptotic cells at 1 uM after 48 hrs by annexin V-based flow cytometry (reference value: 4.98 %); type: functional
[26] = target: Signal transducer and activator of transcription 3 (Homo sapiens) (UniProt P40763); experiment: Inhibition of STAT3 phosphorylation at Tyr-705 in human MDA-MB-231 cells at 5 uM after 24 hrs by Western blot analysis; type: cell-based; procedure, shortened: as §2
[27] = target: Signal transducer and activator of transcription 3 (Homo sapiens) (UniProt P40763); experiment: Inhibition of STAT3 phosphorylation at Tyr-705 in human MDA-MB-231 cells at 5 uM after 48 hrs by Western blot analysis; type: cell-based; procedure, shortened: as §2
MDA-MB-231 [28] = experiment: Cell cycle arrest in human MDA-MB-231 cells assessed as accumulation at S phase at 5 uM after 24 hrs by flow cytometry (reference value: 16.7 %); type: functional
MDA-MB-231 [29] = experiment: Induction of apoptosis in human MDA-MB-231 cells assessed as dead cells at 1 uM after 48 hrs by annexin V-based flow cytometry (reference value: 0.24 %); type: functional
MDA-MB-231 [30] = experiment: Induction of apoptosis in human MDA-MB-231 cells assessed as late apoptotic cells at 2.5 uM after 48 hrs by annexin V-based flow cytometry (reference value: 4.98 %); type: functional
MDA-MB-231 [31] = experiment: Induction of apoptosis in human MDA-MB-231 cells assessed as caspase-3 cleavage at 5 uM after 24 to 48 hrs by Western blot analysis; type: functional, cell-based; procedure, shortened: as §2

O=C(Nc1ccc2c(c1)S(=O)(=O)C=C2)c1cc(Cl)ccc1O
IC50 (MDA-MB-231 [1]): 1640 nM
IC50 (ASPC1): 1920 nM
IC50 (PANC-1): 2340 nM
IC50 (MCF7): 910 nM

O=C(Nc1ccc2c(c1)S(=O)(=O)C=C2)c1cc(-c2ccccc2)nc2ccccc12
Activity (MDA-MB-231 [2]): 27.5%
viability at 5 µM (MDA-MB-231 [3]): 19.5%
Activity (MDA-MB-231 [4]): 34.1%
Activity (MDA-MB-231 [5]): 21.9%
inhibition [6]: Active
Activity (MDA-MB-231 [7]): 51.5%
Activity (MDA-MB-231 [8]): 16.5%
Activity (MDA-MB-231 [9]): 14.21%
Activity (MDA-MB-231 [10]): 27.6%
Activity (MDA-MB-231 [11]): 0.32%
Activity (MDA-MB-231 [12]): Dose-dependent effect
Activity (MDA-MB-231 [13]): Active
Activity (MDA-MB-231 [14]): 28.53%
Activity (MDA-MB-231 [15]): Dose-dependent effect
Activity (Mus musculus): Non-toxic
inhibition [16]: 65%
Activity (MDA-MB-231 [17]): 43.7%
Activity (MDA-MB-231 [18]): 0.14%
Activity (MDA-MB-231 [19]): 25.8%
viability at 1 µM (MDA-MB-231 [20]): 80.8%
viability at 2.5 µM (MDA-MB-231 [21]): 57.8%
Activity (MDA-MB-231 [22]): 66.12%
IC50 (MDA-MB-231 [1]): 290 nM
Activity (MDA-MB-231 [23]): 9.31%
inhibition [24]: Active
IC50 (ASPC1): 1250 nM
Activity (MDA-MB-231 [25]): 9.26%
inhibition [26]: Active
IC50 (PANC-1): 260 nM
inhibition [27]: Active
Activity (MDA-MB-231 [28]): 26.2%
Activity (MDA-MB-231 [29]): 0.67%
IC50 (MCF7): 100 nM
Activity (MDA-MB-231 [30]): 13.32%
Activity (MDA-MB-231 [31]): Active

O=C(Nc1ccc2c(c1)S(=O)(=O)C=C2)c1ccncc1
IC50 (MDA-MB-231 [1]): > 10000 nM
IC50 (MCF7): > 10000 nM

O=C(Nc1ccc2c(c1)S(=O)(=O)C=C2)c1c2ccccc2nc2ccccc12
IC50 (MDA-MB-231 [1]): > 10000 nM
IC50 (ASPC1): > 10000 nM
IC50 (PANC-1): > 10000 nM
IC50 (MCF7): > 10000 nM

C[C@H](NC(=O)c1cc(-c2ccccc2)nc2ccccc12)c1ccccc1
IC50 (MDA-MB-231 [1]): 86000 nM
IC50 (ASPC1): > 10000 nM
IC50 (PANC-1): > 10000 nM
IC50 (MCF7): 2240 nM

C[C@H](NC(=O)c1cc(Cl)ccc1O)c1ccccc1
IC50 (MDA-MB-231 [1]): 8880 nM
IC50 (ASPC1): 7540 nM
IC50 (PANC-1): 8440 nM
IC50 (MCF7): 900 nM

O=C(Nc1ccc2c(c1)S(=O)(=O)C=C2)c1ccnc2ccccc12
IC50 (MDA-MB-231 [1]): 6210 nM
IC50 (ASPC1): 6970 nM
IC50 (PANC-1): 7920 nM
IC50 (MCF7): 2970 nM

N#C/C(=C\c1cccc(Br)n1)C(=O)Nc1ccc2c(c1)S(=O)(=O)C=C2
IC50 (MDA-MB-231 [1]): 1530 nM
IC50 (ASPC1): 1540 nM
IC50 (PANC-1): 1640 nM
IC50 (MCF7): 3310 nM

O=C(Nc1ccc2c(c1)S(=O)(=O)C=C2)c1cc(-c2ccccc2)nc(-c2ccccc2)c1
IC50 (MDA-MB-231 [1]): 450 nM
IC50 (ASPC1): 120 nM
IC50 (PANC-1): 310 nM
IC50 (MCF7): 650 nM

O=C(Nc1nnc(-c2ccco2)o1)c1cc(Cl)ccc1O
IC50 (MDA-MB-231 [1]): > 10000 nM
IC50 (ASPC1): > 10000 nM
IC50 (PANC-1): > 10000 nM
IC50 (MCF7): > 10000 nM

O=C(Nc1ccc2c(c1)S(=O)(=O)C=C2)c1ccnc(-c2ccccc2)c1
IC50 (MDA-MB-231 [1]): 1850 nM
IC50 (ASPC1): 1300 nM
IC50 (PANC-1): 3350 nM
IC50 (MCF7): 3780 nM

N#CCC(=O)Nc1ccc2c(c1)S(=O)(=O)C=C2
IC50 (MDA-MB-231 [1]): > 10000 nM
IC50 (MCF7): > 10000 nM
